Experimental data reported in ChEMBL document CHEMBL1146211, “Conformationally constrained analogues of diacylglycerol (DAG). 28. DAG-dioxolanones reveal a new additional interaction site in the C1b domain of PKC delta” (J Med Chem, 2007).
Activity calls are given as the source filed them. The calls are words filed in the database; no cut-off is given here.

Key:
[1] = target: Protein kinase C alpha type (Mus musculus, UniProt P20444); experiment: Displacement of [3H]PDBu from mouse recombinant PKCalpha expressed in Escherichia coli
Procedure, shortened: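 Recombinant full-length mouse PKCα, partially purified, is tested for competitive displacement of [3H]PDBu with phosphatidylserine (100 µg/mL), 4 mg/mL bovine IgG and 50 mM Tris-HCl pH 7.4. Incubation is 37 °C for 5 min, followed by polyethylene glycol precipitation on ice and scintillation counting of bound and free label. Ki is calculated by the lab's standard method, averaged over three independent experiments.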

[2] = target: Protein kinase C delta type (Mus musculus) (UniProt P28867); experiment: Ratio of Ki for mouse PKCdelta C1b Q27E mutant to Ki for mouse wild type C1b domain of PKCdelta
Protein kinase C delta type (Mus musculus), sequence (P28867 whole entry, looked up, the tested form may be a part): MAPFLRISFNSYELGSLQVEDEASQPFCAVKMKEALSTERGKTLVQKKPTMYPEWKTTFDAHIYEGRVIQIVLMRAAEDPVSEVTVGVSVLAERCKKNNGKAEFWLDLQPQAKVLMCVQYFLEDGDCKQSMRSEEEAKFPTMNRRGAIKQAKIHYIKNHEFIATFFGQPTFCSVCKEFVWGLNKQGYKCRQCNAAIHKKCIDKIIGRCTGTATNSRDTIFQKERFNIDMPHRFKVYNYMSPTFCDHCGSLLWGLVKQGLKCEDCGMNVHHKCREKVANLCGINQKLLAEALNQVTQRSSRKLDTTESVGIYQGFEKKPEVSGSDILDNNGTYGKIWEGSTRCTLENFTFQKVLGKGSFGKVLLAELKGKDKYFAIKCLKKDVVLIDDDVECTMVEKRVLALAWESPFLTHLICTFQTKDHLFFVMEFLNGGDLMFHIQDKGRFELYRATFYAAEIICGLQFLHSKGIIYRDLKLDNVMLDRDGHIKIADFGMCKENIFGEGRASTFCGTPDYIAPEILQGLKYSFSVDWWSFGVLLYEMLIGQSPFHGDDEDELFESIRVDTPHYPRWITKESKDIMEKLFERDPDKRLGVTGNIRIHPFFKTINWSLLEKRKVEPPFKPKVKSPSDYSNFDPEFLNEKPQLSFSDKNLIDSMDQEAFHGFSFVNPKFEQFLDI

[3] = target: Protein kinase C delta type (Mus musculus, UniProt P28867, Q257E); experiment: Displacement of [3H]PDBu from mouse PKCdelta C1b Q27E mutant expressed in Escherichia coli
Protein kinase C delta type (Mus musculus, UniProt P28867, Q257E), sequence (P28867 whole entry Q257E, the tested form may be a part): as the sequence (P28867 whole entry, looked up, the tested form may be a part) above, with Q257E counted along it
Procedure, shortened: (§1)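 Competitive displacement of [3H]PDBu from GST-tagged C1 domains of PKCδ (expressed in E. coli, IPTG-induced, spin-purified, stored in 30% glycerol at -70 °C). 18 °C for 10 min, PEG precipitation on ice, scintillation counting of pellet and supernatant. Ki from the lab's standard method. Three independent experiments.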

[4] = target: T1, Protein kinase C delta type (Mus musculus, UniProt P28867); experiment: Displacement of [3H]PDBu from mouse wild type C1b domain of PKCdelta expressed in Escherichia coli; procedure, shortened: as §1
T1 sequence (P28867 whole entry, the tested form may be a part): as the sequence (P28867 whole entry, looked up, the tested form may be a part) above

[5] = target: T1, Protein kinase C delta type; experiment: Binding affinity to mouse PKC delta C1a Q27E mutant expressed in Escherichia coli; procedure, shortened: as §1
[6] = target: T1, Protein kinase C delta type; experiment: Binding affinity to mouse wild-type PKCdelta C1a expressed in Escherichia coli; procedure, shortened: as §1
[7] = target: Protein kinase C delta type (Mus musculus) (UniProt P28867); experiment: Effect on membrane translocation of wildype full length PKCdelta-GFP in CHOK1 cells at 20 uM within 5 mins; type: functional, cell-based; conditions: CHO-K1
Procedure, shortened: (§2)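 CHO-K1 cells grown at 37 °C, 5% CO2 in F-12 with 10% FBS and penicillin/streptomycin, transfected with GFP-fused PKCδ (wild type or Q257E); imaged 24 h later. Live confocal time series (488 nm excitation, 522/32 emission) in a perfusion chamber at 37 °C after ligand addition (test compound 20 µM; PMA 1 µM). Plasma- and internal-membrane GFP redistribution assessed visually.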

[8] = target: Protein kinase C delta type (Mus musculus) (UniProt P28867); experiment: Effect on membrane translocation of PKCdelta-GFP Q257E mutant in CHOK1 cells at 20 uM after 1 hr; type: functional, cell-based; conditions: CHO-K1; procedure, shortened: as §2

`CC(C)CC(CC=C1OC(CO)(COC(=O)C(C)(C)C)OC1=O)CC(C)C` (centres undefined) gave a Ki [1] of 6.41 nM.
For `CC(C)CC(=O)OCC1(CO)C/C(=C/CC(CC(C)C)CC(C)C)C(=O)O1` (centres undefined), the Ratio Ki [2] was 55, the Ki [3] was 53 nM and the Ki [4] was 0.96 nM. For the same compound, the Ki [1] was 3.49 nM.
For `CCCC(=O)O[C@@H]1[C@@H](C)[C@@]2(O)[C@@H](C=C(CO)C[C@]3(O)C(=O)C(C)=C[C@@H]23)[C@@H]2C(C)(C)[C@]12OC(=O)CCC`, the Kd [5] was 383 nM, the Ki [3] was 6.2 nM and the Kd [6] was 2.04 nM. For the same compound, the Ki [4] was 0.33 nM.
In the case of `CC(C)C/C=C1/OC(CO)(COC(=O)CC(CC(C)C)CC(C)C)OC1=O` (centres undefined), the Ratio Ki [2] is reported as 1910, the Ki [3] is reported as 1720 nM and the Ki [4] is reported as 0.9 nM.
`CC(C)CC(=O)OCC1(CO)OC(=O)/C(=C\CC(CC(C)C)CC(C)C)O1` (centres undefined) showed a Ratio Ki [2] of 1230, a Ki [3] of 3460 nM and a Ki [4] of 2.82 nM. It also gave a Ki [1] of 19.8 nM.
`CC(C)CC(C/C=C1/OC(CO)(COC(=O)C(C)(C)C)OC1=O)CC(C)C` (centres undefined) was tested, and the Ratio Ki [2] was 3070, the Activity [7] was “Active” and the Ki [5] was 1570 nM. The Ki [3] was 2510 nM, the Ki [6] was 4.31 nM and the Ki [4] was 0.82 nM. For the same compound, the Activity [8] was “inactive”.
`CC(C)CC(C/C=C1/CC(CO)(COC(=O)C(C)(C)C)OC1=O)CC(C)C` (centres undefined) was tested, and the Ratio Ki [2] was 39, the Ki [5] was 476 nM and the Ki [3] was 44.8 nM. For the same compound, the Ki [6] was 1.21 nM, the Ki [4] was 1.15 nM and the Ki [1] was 2.9 nM.
For `CC(C)CC=C1OC(CO)(COC(=O)CC(CC(C)C)CC(C)C)OC1=O` (centres undefined), the Ki [1] was 5.78 nM.
`CC(C)C/C=C1/CC(CO)(COC(=O)CC(CC(C)C)CC(C)C)OC1=O` (centres undefined) showed a Ratio Ki [2] of 35, a Ki [3] of 73.7 nM and a Ki [4] of 2.13 nM. For the same compound, the Ki [1] was 3.07 nM.
